Laboratory results published in ChEMBL document CHEMBL1949589, “Hydrophilic pyrazine dyes as exogenous fluorescent tracer agents for real-time point-of-care measurement of glomerular filtration rate” (J Med Chem, 2011).

Tests used:
[1] = Drug excretion in Sprague-Dawley rat urine after 6 hrs; format: ADME
In short: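 Test agent (1 mL, 2 mM in PBS) given by tail vein to conscious restrained rats in metabolic cages, urine collected at 2, 4 and 6 h with cage washes; or to rats anesthetized with Inactin 100 mg/kg ip, tracheotomized, kept on 37 °C pad, with bladder urine drawn at 6 h. Urine level by HPLC with fluorescence detection against external standards; %ID from mass balance; mean ± SEM, n=3-6.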

[2] = Stability of the compound assessed as drug degradation by HPLC analysis; format: physicochemical
[3] = Plasma protein binding in rat at 20 uM after 1 hr by HPLC analysis; format: ADME, cell-free; conditions: read-out: PPB (converted)
In short: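 20 μM compound in rat plasma, 37 °C for 1 h. Free fraction separated by 30 kDa MWCO centrifugal ultrafiltration and quantified by HPLC with fluorescence detection against external calibration standards.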

[4] = Terminal half life in Sprague-Dawley rat plasma […]; format: ADME, organism-based; conditions: read-out: beta t1/2
In short: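 Male Sprague Dawley rats (330-380 g), Inactin ip, tracheotomized, with femoral vein dosing and femoral artery sampling catheters. Dose was 1 mL of 2 mM agent; about 200 μL blood taken at 0-120 min (10 points). Plasma measured by HPLC with fluorescence detection against external standards. Terminal-phase half-life from two-compartment modeling; mean ± SEM, n=4-8.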

[5] = test system: Rattus norvegicus; assay: Plasma clearance in Sprague-Dawley rat in presence of 70 mg/kg probenecid administered 10 mins prior to compound treatment; conditions: in vivo
[6] = species on record: Mus musculus; assay: Drug uptake in mouse bladder at 300 uL after 60 mins by real-time fluorescence analysis; conditions: in vivo, 1 h

Compound: Nc1nc(C(=O)N[C@@H](CO)C(=O)O)c(N)nc1C(=O)N[C@@H](CO)C(=O)O
- urinary excretion (% of injected dose) at 6 h [1]: 82 % ID
- Stability [2]: Stable
- fraction unbound at 1 h, 20 µM [3]: 1
- half-life [4]: 36 min
- CL [5]: Not Active

Compound: Nc1nc(C(=O)N[C@H](CC(=O)O)C(=O)O)c(N)nc1C(=O)N[C@H](CC(=O)O)C(=O)O
- urinary excretion (% of injected dose) at 6 h [1]: 61 % ID
- fraction unbound at 1 h, 20 µM [3]: 1

Compound: O=C(NCC(O)CO)c1nc(NC[C@H](O)CO)c(C(=O)NCC(O)CO)nc1NC[C@H](O)CO (stereo not given in full)
- urinary excretion (% of injected dose) at 6 h [1]: 88 % ID
- Stability [2]: Stable
- Drug uptake [6]: Active
- fraction unbound at 1 h, 20 µM [3]: 0.94
- half-life [4]: 19 min
- CL [5]: Active

Compound: CNC(=O)c1c(I)c(NC(C)=O)c(I)c(C(=O)O)c1I [IOTHALAMIC ACID]
- urinary excretion (% of injected dose) at 6 h [1]: 80 % ID
- fraction unbound at 1 h, 20 µM [3]: 0.9
- half-life [4]: 32 min
- CL [5]: Active

Compound: O=C(NCC(O)CO)c1nc(NC[C@@H](O)CO)c(C(=O)NCC(O)CO)nc1NC[C@@H](O)CO (stereo not given in full)
- urinary excretion (% of injected dose) at 6 h [1]: 87 % ID
- fraction unbound at 1 h, 20 µM [3]: 0.96

Compound: CCCNc1nc(C(=O)N[C@H](CO)C(=O)O)c(NCCC)nc1C(=O)N[C@H](CO)C(=O)O
- fraction unbound at 1 h, 20 µM [3]: 0.26

Compound: NC(=O)c1nc(NC[C@H](O)CO)c(C(N)=O)nc1NC[C@H](O)CO
- urinary excretion (% of injected dose) at 6 h [1]: 25 % ID
- fraction unbound at 1 h, 20 µM [3]: 0.85

Compound: O=C(N[C@H](CO)C(=O)O)c1nc(NC[C@H](O)CO)c(C(=O)N[C@H](CO)C(=O)O)nc1NC[C@H](O)CO
- urinary excretion (% of injected dose) at 6 h [1]: 85 % ID
- Stability [2]: Stable
- fraction unbound at 1 h, 20 µM [3]: 1
- half-life [4]: 20 min
- CL [5]: Active

Compound: Nc1nc(C(=O)NCCO)c(N)nc1C(=O)NCCO
- fraction unbound at 1 h, 20 µM [3]: 0.88

Compound: Nc1nc(C(=O)N[C@H](CO)C(=O)O)c(N)nc1C(=O)N[C@H](CO)C(=O)O [RELMAPIRAZIN]
- urinary excretion (% of injected dose) at 6 h [1]: 90 % ID
- Stability [2]: Stable
- fraction unbound at 1 h, 20 µM [3]: 1
- half-life [4]: 29 min
- CL [5]: Active

Compound: Nc1nc(C(=O)NCC(O)CO)c(N)nc1C(=O)NCC(O)CO (stereo not given)
- urinary excretion (% of injected dose) at 6 h [1]: 61 % ID
- fraction unbound at 1 h, 20 µM [3]: 0.98
